Values after ≈ are worked out from the molar mass of the structure shown. Values joined by “and” are separate entries in the source; they are usually repeats but may differ in a detail not shown here. Identical values can stand only once.
What was measured:
[1] = cited from earlier work
[2] = tested on: fathead minnows (Pimephales promelas); settings: dietary exposure to commercial mixture containing TBB and TBPH; cited from earlier work
[3] = TBB/TBPH metabolism in human liver microsomes; type: in vitro ADME
[4] = Solubility limit of TBB in incubation buffer; type: physicochemical; settings: potassium phosphate buffer, pH 7.4
Method in brief: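 Practical upper limit judged from kinetics incubations in 100 mM potassium phosphate (pH 7.4), glass tubes, shaking at 37°C, 10 min, nine concentrations 0.0078–31.1 μM. Dosing concentrations checked by LC/MS/MS (negative APCI, C18 column, isocratic 98% methanol). Limit taken as the highest concentration without unacceptably high variability in measured substrate concentration.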

[5] = tested on: hepatic porcine carboxylesterase; assay: Metabolism in purified hepatic porcine carboxylesterase; type: in vitro ADME; settings: Michaelis-Menten model, 10-min incubations
PCE [6] = assay: DEHP hydrolysis to MEHP by PCE; type: in vitro ADME, porcine; settings: 127 vs 1.08 pmol min^-1 mg protein^-1
PCE [7] = settings: DEHP 50 μM; cited from earlier work
Phase II metabolism [8] = type: in vitro ADME, human; settings: cytosol, 90 min; for Phase II metabolites detected (sulfation, glutathione conjugation): PAPS or reduced glutathione; for loss of parent compound during Phase II incubation: sulfation / glutathione cofactors
Phase II metabolism [9] = type: in vitro ADME, human; settings: HLM; for Phase II metabolites detected (glucuronidation): 2 mM UDPGA, alamethicin, MgCl2, 90 min; for loss of parent compound during Phase II incubation: glucuronidation cofactors, 90 min

CCCCC(CC)COC(=O)c1cc(Br)c(Br)c(Br)c1Br (stereo not drawn) [TBB, 2-ethylhexyl-2,3,4,5-tetrabromobenzoate]
estimated log KOW [1]: 8.8 | metabolism in fathead minnows [2]: metabolized to form unidentified brominated metabolites | decrease of TBB during incubation (amount) ([3]; 60-min incubation, HLM 40 μg protein mL^-1, TBB 27.1 ± 1.3 μM): ~2.9 nmol | reduction in the concentration of TBB ([3]; 60-min incubations with HLM, metabolite identification, GC/MS): 79.9 ± 4.6% | Vmax for TBBA formation in HLM ([3]; Michaelis-Menten model, 10-min incubations, 40 μg protein mL^-1, TBB 0.0078–31.1 μM): 0.644 ± 0.144 nmol min^-1 mg protein^-1 | effect of NADPH on the formation rate of TBBA ([3]; NADPH 0, 0.3, 3.0 and 30 mM, data not shown): did not significantly affect | Km at 10 min ([3]; both, human, pH 7.4, Km for TBBA formation in HLM, Michaelis-Menten model, 10-min incubations, 40 μg protein mL^-1, TBB 0.0078–31.1 μM): 11.1 ± 3.9 µM | Km ([3]; read-out: Km for TBBA formation in HLM, Michaelis-Menten model, 10-min incubations, 40 μg protein mL^-1, TBB 0.0078–31.1 μM): ~10 µM | solubility [4]: ~30 µM (≈ 16.5 µg/mL) | Vmax for TBBA formation in PCE [5]: 24.4 ± 2.6 nmol min^-1 mg protein^-1 | Km ([5]; read-out: Km for TBBA formation in PCE): 9.3 µM and ~10 µM

CCCCC(CC)COC(=O)c1ccccc1C(=O)OCC(CC)CCCC (stereo not drawn) [DEHP, bis(2-ethylhexyl) phthalate]
DEHP hydrolysis rate relative to TBPH hydrolysis rate in PCE (PCE [6]): approximately 100 times | MEHP formation rate from DEHP in PCE (PCE [7]): 127 pmol min^-1 mg protein^-1

CCCCC(CC)COC(=O)c1c(Br)c(Br)c(Br)c(Br)c1C(=O)O (stereo not drawn) [TBMEHP, mono(2-ethylhexyl) 2,3,4,5-tetrabromophthalate]
Phase II metabolites detected (sulfation, glutathione conjugation) (Phase II metabolism [8]): no Phase II metabolites were detected | loss of parent compound during Phase II incubation (Phase II metabolism [8]): no significant losses | Phase II metabolites detected (glucuronidation) (Phase II metabolism [9]): no Phase II metabolites were detected | loss of parent compound during Phase II incubation (Phase II metabolism [9]): no significant losses

O=C(O)c1cc(Br)c(Br)c(Br)c1Br [TBBA, 2,3,4,5-tetrabromobenzoic acid]
Phase II metabolites detected (sulfation, glutathione conjugation) (Phase II metabolism [8]): no Phase II metabolites were detected | loss of parent compound during Phase II incubation (Phase II metabolism [8]): no significant losses | Phase II metabolites detected (glucuronidation) (Phase II metabolism [9]): no Phase II metabolites were detected | loss of parent compound during Phase II incubation (Phase II metabolism [9]): no significant losses
